Only a selection was taken, and hits are over-represented in it overall.
INS-1E rescue = preserves ATP levels in cytokine-treated INS-1E cells; INS-1E cytokine-induced death, ATP luminescence, 48 h; normalised: neutral wells 0, positive control 100; protection from cytokine-induced ATP loss, % at 10 µM; 0.1% of 20,000 active; AID 488910;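 active = mean replicate protection from cytokine-induced ATP loss at least 50% and at least 75% of replicates each reaching 50%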
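Test system: INS-1E rat cells | Quantity: 8000 cells per well | Medium: Phenol-red-free RPMI with 5% fetal bovine serum | Reagent: Cytokine cocktail of IFN-γ, TNF-α and IL-1β | Doses: One compound concentration, pin transfer | Timing: 48 h co-treatment, 10 min post-lysis read | Technique: Luminescent ATP assay (CellTiter-Glo)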
T cruzi HTS = inhibitors of intracellular Trypanosoma cruzi; intracellular Trypanosoma cruzi in host cells, plate reader; activity score (inhibition), % at 5.01 µM; 4.9% of 22,000 active; in the data active = activity score above about 55%;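 also: parasites and compound incubated about four days before reading; 0% = median of neutral control wells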
YB-1 expression = YB-1 expression inhibition | U2OS, qRT-PCR YB-1 vs CDIP delta delta Cp, 16 h; hits give high values; zero = DMSO, each unit about twofold | delta delta Cp (YB-1 minus CDIP) (no concentration beside the values) | 0.37% of 30,000 active;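 active = delta delta Cp rounded down to an integer at or above 3, about 3 SD of DMSO wells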;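 also: higher means less YB-1 transcript or more CDIP transcript relative to DMSO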
An asterisk follows results filed as active; u = inconclusive; x = no result shown.

SMILES	INS-1E rescue	T cruzi HTS	YB-1 expression
C=C1CC/C=C(/C(=O)O)C[C@H](O)C2C1CC2(C)C (some centres undefined)	x	x	1.36
C[C@@H]1CN([C@@H](C)CO)C(=O)c2cc(NC(=O)CCCCCC(=O)Nc3ccccc3N)ccc2O[C@@H]1CN(C)CC1CCCCC1	-0.9	-4.3	-0.272
C[C@@H]1CN([C@@H](C)CO)C(=O)c2cccc(NC(=O)NC3CCCCC3)c2O[C@@H]1CN(C)Cc1ccc(Oc2ccccc2)cc1	-53.3	63.8*	0.0863
C[C@H]1CN([C@@H](C)CO)C(=O)c2cccc(NC(=O)NC3CCCCC3)c2O[C@H]1CN(C)Cc1ccc(-c2ccccc2)cc1	-19.4	-29.2	-0.195
C[C@H]1CN([C@@H](C)CO)C(=O)Cc2cc(NC(=O)Nc3ccc(C(F)(F)F)cc3)ccc2O[C@H]1CN(C)CC1CCCCC1	-55.7	72.0*	-0.24
C[C@@H]1CN([C@H](C)CO)C(=O)Cc2cc(NC(=O)NC3CCCCC3)ccc2O[C@@H]1CN(C)S(C)(=O)=O	1.7	-4.3	-0.332
Cc1noc(C)c1NC(=O)Nc1cccc2c1O[C@H](CN(C)S(=O)(=O)c1ccc(F)cc1)[C@@H](C)CN([C@@H](C)CO)C2=O	10.6	-5.0	0.0791
Cc1ccc(S(=O)(=O)Nc2cccc3c2O[C@@H](CN(C)S(=O)(=O)c2ccc(F)cc2)[C@H](C)CN([C@@H](C)CO)C3=O)cc1	1.9	-7.1	-0.166
C[C@H]1CN([C@@H](C)CO)C(=O)Cc2cc(NC(=O)Nc3cccc4ccccc34)ccc2O[C@H]1CN(C)Cc1ccc(C(F)(F)F)cc1	-80.5	72.8*	0.282
C[C@H](CO)N1C[C@H](C)[C@@H](CN(C)Cc2ccc3c(c2)OCO3)Oc2c(NC(=O)c3ccncc3)cccc2C1=O	15.1	76.1*	-0.0132
C[C@@H]1CN([C@H](C)CO)C(=O)c2cc(NC(=O)CCCCCC(=O)Nc3ccccc3N)ccc2O[C@@H]1CN(C)S(=O)(=O)c1ccccc1	-4.5	-34.9	0.0722
C[C@@H]1CN([C@H](C)CO)C(=O)c2cc(NC(=O)Nc3ccc(C(F)(F)F)cc3)ccc2O[C@H]1CN(C)Cc1ccc(-c2ccccc2)cc1	-67.8	85.9*	0.13
C[C@@H]1CN([C@@H](C)CO)C(=O)c2cccc(NS(=O)(=O)c3ccc(F)cc3)c2O[C@@H]1CN(C)Cc1ccc(C(=O)Nc2ccccc2N)cc1	26.2	51.5	-0.658
C[C@@H]1CN([C@H](C)CO)C(=O)c2cccc(NC(=O)c3ccc(-c4nccs4)cc3)c2O[C@H]1CN(C)C(=O)Nc1cccc2ccccc12	9.1	-11.4	0.0366
C[C@@H]1CN([C@@H](C)CO)C(=O)c2cccc(NC(=O)c3ccncc3)c2O[C@@H]1CN(C)Cc1ccc2c(c1)OCO2	3.2	-1.2	0.132
CN(CCOC(=O)c1ccc(Cl)cc1)c1ncc(C(F)(F)F)cc1Cl	x	x	-0.316
C[C@@H]1CN([C@H](C)CO)C(=O)Cc2cc(NC(=O)C3CCCCC3)ccc2O[C@@H]1CN(C)S(=O)(=O)c1ccc(F)cc1	7.1	-3.0	-0.132
Cc1ccc(S(=O)(=O)Nc2cccc3c2O[C@@H](CN(C)Cc2ccc(C(=O)Nc4ccccc4N)cc2)[C@H](C)CN([C@@H](C)CO)C3=O)cc1	-5.7	55.4*	0.0729
C[C@@H]1CN([C@H](C)CO)C(=O)Cc2cc(NC(=O)CCC(F)(F)F)ccc2O[C@H]1CN(C)Cc1ccc(C(F)(F)F)cc1	-6.8	49.4	0.0754
C[C@H](CO)N1C[C@H](C)[C@H](CN(C)Cc2ccc(C(F)(F)F)cc2)Oc2ccc(NC(=O)Nc3ccc(F)cc3)cc2CC1=O	-18.2	77.6*	-0.173
C[C@H]1CN([C@@H](C)CO)C(=O)Cc2cc(NC(=O)CCCCCC(=O)Nc3ccccc3N)ccc2O[C@H]1CN(C)CC1CCCCC1	14.7	-12.4	-0.0419
Cc1noc(C)c1S(=O)(=O)Nc1cccc2c1O[C@H](CN(C)Cc1ccc3c(c1)OCO3)[C@H](C)CN([C@H](C)CO)C2=O	-9.0	-12.8	-0.208
CCCCC[C@@H](O)CC(=O)CCc1ccc(O)c(OC)c1	x	x	0.244
COc1ccc(NC(=O)N(C)C[C@H]2Oc3ccc(NC(=O)Nc4ccccc4)cc3C(=O)N([C@@H](C)CO)C[C@@H]2C)cc1	5.3	-8.5	-0.242
C[C@H](CO)N1C[C@H](C)[C@H](CN(C)Cc2ccc(Cl)c(Cl)c2)Oc2ccc(NC(=O)Nc3ccc(C(F)(F)F)cc3)cc2C1=O	-25.1	90.6*	0.0834
SMILES	INS-1E rescue	T cruzi HTS	YB-1 expression
C[C@H](CO)N1C[C@H](C)[C@H](CN(C)Cc2ccc(C(F)(F)F)cc2)Oc2ccc(NC(=O)Nc3cccc4ccccc34)cc2CC1=O	-38.5	79.3*	-0.728
C[C@H]1CN([C@@H](C)CO)C(=O)c2cc(NS(C)(=O)=O)ccc2O[C@H]1CN(C)Cc1ccc(C(=O)O)cc1	0.3	-18.9	-0.0229
O=C(c1ccccc1)c1cc[n+](Cc2ccccn2)cc1	x	x	-1.04
C[C@@H]1CN([C@H](C)CO)C(=O)Cc2cc(NC(=O)Nc3ccc(C(F)(F)F)cc3)ccc2O[C@@H]1CN(C)Cc1ccc(C(F)(F)F)cc1	-65.4	68.0*	0.141
C[C@H](CO)N1C[C@H](C)[C@H](CN(C)Cc2ccncc2)Oc2ccc(NC(=O)Nc3ccc(C(F)(F)F)cc3)cc2CC1=O	-19.2	61.0*	0.0906
COc1ccc(/C=N\NC(=O)c2ccccc2O)c(O)c1	-125.8	49.6	0.0739
Cc1ccc(S(=O)(=O)Nc2cccc3c2O[C@H](CN(C)Cc2ccc(C(=O)Nc4ccccc4N)cc2)[C@H](C)CN([C@H](C)CO)C3=O)cc1	22.6	50.0	-0.343
Cc1ccc(Cn2nc(C(=O)Sc3cccc(Cl)c3Cl)cc2C)cc1	x	x	0.0144
C[C@@H]1CN([C@H](C)CO)C(=O)c2cccc(NC(=O)NC3CCCCC3)c2O[C@@H]1CN(C)Cc1ccc(C(F)(F)F)cc1	-27.2	23.2	-0.0921
O=c1cc(CSc2ccc(Cl)cc2)c2ccc(O)cc2o1	x	x	-0.106
CCOC(=O)c1cnc2c(cnn2CC)c1NN=C(C)C	x	x	4.91*
N#Cc1c(SCc2ccccc2Cl)nc2c(c1C(F)(F)F)CCc1occc1-2	x	x	0.181
C[C@@H]1CN([C@H](C)CO)C(=O)c2cccc(NC(=O)CCCCCC(=O)Nc3ccccc3N)c2O[C@H]1CN(C)Cc1ccc(-c2ccccc2)cc1	-6.8	71.4*	-0.351
C[C@@H]1CN([C@@H](C)CO)C(=O)c2cccc(NC(=O)Nc3ccc(C(F)(F)F)cc3)c2O[C@H]1CN(C)Cc1ccc(C(=O)Nc2ccccc2N)cc1	-26.2	u	-0.213
C[C@@H]1CN([C@@H](C)CO)C(=O)c2cc(NC(=O)Nc3ccc(C(F)(F)F)cc3)ccc2O[C@@H]1CN(C)Cc1ccc(-c2ccccc2)cc1	-34.2	64.0*	0.16
COc1ccc(NC(=O)N(C)C[C@@H]2Oc3ccc(NC(=O)C4CCCCC4)cc3C(=O)N([C@H](C)CO)C[C@@H]2C)cc1	x	-10.5	-0.516
O=C1CC(C2CCCO2)C(=O)N1c1cccc(C(F)(F)F)c1 (centres undefined)	x	x	5.8*

Source: PubChem
